Converted amounts (≈) assume the structure as drawn. The source made the active and inactive calls. No cut-off for these calls is given here.
How the values were obtained:
Trichoderma viride [1] = experiment: Antifungal activity against Trichoderma viride MTCC 1107 assessed as zone of inhibition at 40 uM after 48 hrs by disc diffusion method; format: functional; details: MTCC 1107, 48 h, read-out: IZ
Method in brief: (§1)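 Spores from 4-day potato dextrose agar cultures, suspended in sterile water at 1.5 × 10⁵ CFU/mL. 0.2 mL was spread on potato dextrose agar. 5 mm filter-paper discs soaked with test compound were laid on the lawn. Incubation was 48 h at 28 °C, then the inhibition zone was measured in mm. Fluconazole was the positive control and acetone the negative control.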

Staphylococcus aureus [2] = experiment: Antimicrobial activity against Staphylococcus aureus ATCC 11632 assessed as diameter of inhibition zone at 20 uM after 24 hrs by Kirby -Baur disc diffusion method; format: functional; details: ATCC 11632, 24 h, read-out: DIZ
Method in brief: (§2)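 Kirby-Bauer disc diffusion was used. Acetone stocks (160 µM) were serially doubled down to 80, 40 and 20 µM. 4 µL of each went onto 5 mm sterile paper discs, which were dried 30 min at 50 °C. Inoculum was 1.5 × 10⁸ CFU/mL diluted to 3 × 10² CFU/mL, and 50 µL was spread on Mueller-Hinton agar. After 24 h at 37 °C the inhibition-zone diameter was measured. Ciprofloxacin served as positive control.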

Aspergillus niger [3] = experiment: Antifungal activity against Aspergillus niger MTCC 1108 after 48 hrs; format: functional; details: MTCC 1108, 48 h
Curvularia lunata [4] = experiment: Antifungal activity against Curvularia lunata MTCC 581 after 48 hrs; format: functional; details: MTCC 581, 48 h
HeLa = experiment: Cytotoxicity against human HeLa cells after 24 hrs by MTT assay; format: functional, cell-based
Method in brief: (§3)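 The MTT assay seeded 5 × 10⁴ cells per well and grew them 24 h in RPMI 1640 with compound at 2.5–200 µM. Medium without cells was the blank and adriamycin the positive control. MTT was added for 4 h at 37 °C, formazan was solubilised, and absorbance was read at 570 nm. IC50 is the concentration that cuts viability 50% against untreated cells.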

Salmonella typhi [5] = experiment: Antimicrobial activity against Salmonella typhi ATCC 23564 assessed as diameter of inhibition zone at 40 uM after 24 hrs by Kirby -Baur disc diffusion method; format: functional, Salmonella enterica subsp. enterica serovar Typhi; details: Salmonella enterica, ATCC 23564, 24 h; read-out: DIZ
Trichoderma viride [6] = experiment: Antifungal activity against Trichoderma viride MTCC 1107 assessed as zone of inhibition at 80 uM after 48 hrs by disc diffusion method; format: functional; details: MTCC 1107, 48 h, read-out: IZ; method in brief: as §1
Aspergillus flavus [7] = experiment: Antifungal activity against Aspergillus flavus MTCC 1021 assessed as zone of inhibition at 20 uM after 48 hrs by disc diffusion method; format: functional; method in brief: as §1
Curvularia lunata [8] = experiment: Antifungal activity against Curvularia lunata MTCC 581 assessed as zone of inhibition at 20 uM after 48 hrs by disc diffusion method; format: functional; details: MTCC 581, 48 h, read-out: IZ; method in brief: as §1
Trichoderma viride [9] = experiment: Antifungal activity against Trichoderma viride MTCC 1107 assessed as zone of inhibition at 20 uM after 48 hrs by disc diffusion method; format: functional; details: MTCC 1107, 48 h, read-out: IZ; method in brief: as §1
Pseudomonas aeruginosa [10] = experiment: Antimicrobial activity against Pseudomonas aeruginosa ATCC 15499 assessed as diameter of inhibition zone at 80 uM after 24 hrs by Kirby -Baur disc diffusion method; format: functional; details: ATCC 15499, 24 h, read-out: DIZ; method in brief: as §2
Aspergillus niger [11] = experiment: Antifungal activity against Aspergillus niger MTCC 1108 assessed as zone of inhibition at 80 uM after 48 hrs by disc diffusion method; format: functional; details: MTCC 1108, 48 h, read-out: IZ; method in brief: as §1
Curvularia lunata [12] = experiment: Antifungal activity against Curvularia lunata MTCC 581 assessed as zone of inhibition at 40 uM after 48 hrs by disc diffusion method; format: functional; details: MTCC 581, 48 h, read-out: IZ; method in brief: as §1
Salmonella typhi [13] = experiment: Antimicrobial activity against Salmonella typhi ATCC 23564 assessed as diameter of inhibition zone at 80 uM after 24 hrs by Kirby -Baur disc diffusion method; format: functional, Salmonella enterica subsp. enterica serovar Typhi; details: Salmonella enterica, ATCC 23564, 24 h; read-out: DIZ
Staphylococcus aureus [14] = experiment: Antimicrobial activity against Staphylococcus aureus ATCC 11632 assessed as diameter of inhibition zone at 80 uM after 24 hrs by Kirby -Baur disc diffusion method; format: functional; details: ATCC 11632, 24 h, read-out: DIZ; method in brief: as §2
Aspergillus flavus [15] = experiment: Antifungal activity against Aspergillus flavus MTCC 1021 assessed as zone of inhibition at 40 uM after 48 hrs by disc diffusion method; format: functional; method in brief: as §1
Escherichia coli [16] = experiment: Antimicrobial activity against Escherichia coli ATCC 35218 assessed as diameter of inhibition zone at 20 uM after 24 hrs by Kirby -Baur disc diffusion method; format: functional; details: ATCC 35218, 24 h, read-out: DIZ; method in brief: as §2
HepG2 = experiment: Cytotoxicity against human HepG2 cells after 24 hrs by MTT assay; format: functional, cell-based; method in brief: as §3
Aspergillus flavus [17] = experiment: Antifungal activity against Aspergillus flavus MTCC 1021 after 48 hrs; format: functional; details: MTCC 1021, 48 h
Bacillus cereus [18] = experiment: Antimicrobial activity against Bacillus cereus MTCC 7350 assessed as diameter of inhibition zone at 20 uM after 24 hrs by Kirby -Baur disc diffusion method; format: functional; details: MTCC 7350, 24 h, read-out: DIZ; method in brief: as §2
Escherichia coli [19] = experiment: Antimicrobial activity against Escherichia coli ATCC 35218 assessed as diameter of inhibition zone at 80 uM after 24 hrs by Kirby -Baur disc diffusion method; format: functional; details: ATCC 35218, 24 h, read-out: DIZ; method in brief: as §2
Escherichia coli [20] = experiment: Antimicrobial activity against Escherichia coli ATCC 35218 after 24 hrs by broth micro serial dilution method; format: functional; details: ATCC 35218, 24 h
Method in brief: (§4)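 This was broth microdilution in autoclaved Mueller-Hinton broth. 150 µL of compound per well was serially diluted […], and 50 µL of test organism was added. Plates were incubated 24 h at 37 °C and optical density was read.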

Staphylococcus aureus [21] = experiment: Antimicrobial activity against Staphylococcus aureus ATCC 11632 after 24 hrs by broth micro serial dilution method; format: functional; details: ATCC 11632, 24 h; method in brief: as §4
Pseudomonas aeruginosa [22] = experiment: Antimicrobial activity against Pseudomonas aeruginosa ATCC 15499 after 24 hrs by broth micro serial dilution method; format: functional; details: ATCC 15499, 24 h; method in brief: as §4
Mus musculus = experiment: Antiinflammatory activity in mouse assessed as inhibition of carrageenan-induced increase in paw volume at 200 mg/kg administered 1 hr prior to carrageenan challenge measured after 3 hrs relative to control; format: functional
Method in brief: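 Mice were fasted 2 h and placed in groups of five. Controls received saline i.p. Phenylbutazone was given at 100 mg/kg i.p., curcumin at 200 mg/kg i.p., and derivatives at 200 mg/kg. After 1 h, 0.1 mL of 1% carrageenan in saline was injected subplantar into the right hind paw. Paw volume was followed by plethysmometer for 3 h, and % inhibition was calculated as (Vc − Vt)/Vc × 100.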

Bacillus cereus [23] = experiment: Antimicrobial activity against Bacillus cereus MTCC 7350 assessed as diameter of inhibition zone at 40 uM after 24 hrs by Kirby -Baur disc diffusion method; format: functional; details: MTCC 7350, 24 h, read-out: DIZ; method in brief: as §2
QG-56 = experiment: Cytotoxicity against human QG56 cells after 24 hrs by MTT assay; format: functional, cell-based; method in brief: as §3
Aspergillus flavus [24] = experiment: Antifungal activity against Aspergillus flavus MTCC 1021 assessed as zone of inhibition at 80 uM after 48 hrs by disc diffusion method; format: functional; details: MTCC 1021, 48 h, read-out: IZ; method in brief: as §1
Aspergillus niger [25] = experiment: Antifungal activity against Aspergillus niger MTCC 1108 assessed as zone of inhibition at 20 uM after 48 hrs by disc diffusion method; format: functional; method in brief: as §1
Curvularia lunata [26] = experiment: Antifungal activity against Curvularia lunata MTCC 581 assessed as zone of inhibition at 80 uM after 48 hrs by disc diffusion method; format: functional; details: MTCC 581, 48 h, read-out: IZ; method in brief: as §1
Salmonella typhi [27] = experiment: Antimicrobial activity against Salmonella typhi ATCC 23564 assessed as diameter of inhibition zone at 20 uM after 24 hrs by Kirby -Baur disc diffusion method; format: functional, Salmonella enterica subsp. enterica serovar Typhi; details: Salmonella enterica, ATCC 23564, 24 h; read-out: DIZ
Pseudomonas aeruginosa [28] = experiment: Antimicrobial activity against Pseudomonas aeruginosa ATCC 15499 assessed as diameter of inhibition zone at 40 uM after 24 hrs by Kirby -Baur disc diffusion method; format: functional; details: ATCC 15499, 24 h, read-out: DIZ; method in brief: as §2
HCT-116 = experiment: Cytotoxicity against human HCT116 cells after 24 hrs by MTT assay; format: functional, cell-based; method in brief: as §3
Escherichia coli [29] = experiment: Antimicrobial activity against Escherichia coli ATCC 35218 assessed as diameter of inhibition zone at 40 uM after 24 hrs by Kirby -Baur disc diffusion method; format: functional; details: ATCC 35218, 24 h, read-out: DIZ; method in brief: as §2
Staphylococcus aureus [30] = experiment: Antimicrobial activity against Staphylococcus aureus ATCC 11632 assessed as diameter of inhibition zone at 40 uM after 24 hrs by Kirby -Baur disc diffusion method; format: functional; details: ATCC 11632, 24 h, read-out: DIZ; method in brief: as §2
Salmonella typhi [31] = experiment: Antimicrobial activity against Salmonella typhi ATCC 23564 after 24 hrs by broth micro serial dilution method; format: functional, Salmonella enterica subsp. enterica serovar Typhi; details: Salmonella enterica, ATCC 23564, 24 h
Trichoderma viride [32] = experiment: Antifungal activity against Trichoderma viride MTCC 1107 after 48 hrs; format: functional; details: MTCC 1107, 48 h
Bacillus cereus [33] = experiment: Antimicrobial activity against Bacillus cereus MTCC 7350 assessed as diameter of inhibition zone at 80 uM after 24 hrs by Kirby -Baur disc diffusion method; format: functional; details: MTCC 7350, 24 h, read-out: DIZ; method in brief: as §2
Pseudomonas aeruginosa [34] = experiment: Antimicrobial activity against Pseudomonas aeruginosa ATCC 15499 assessed as diameter of inhibition zone at 20 uM after 24 hrs by Kirby -Baur disc diffusion method; format: functional; details: ATCC 15499, 24 h, read-out: DIZ; method in brief: as §2
Aspergillus niger [35] = experiment: Antifungal activity against Aspergillus niger MTCC 1108 assessed as zone of inhibition at 40 uM after 48 hrs by disc diffusion method; format: functional; method in brief: as §1
Bacillus cereus [36] = experiment: Antimicrobial activity against Bacillus cereus MTCC 7350 after 24 hrs by broth micro serial dilution method; format: functional; details: MTCC 7350, 24 h; method in brief: as §4

COc1cc(/C=C/C(CC(/C=C/c2ccc(O)c(OC)c2)=N/c2ccc(S(=O)(=O)Nc3cc(C)on3)cc2)=N\c2ccc(S(=O)(=O)Nc3cc(C)on3)cc2)ccc1O
zone of inhibition at 40 µM (Trichoderma viride [1]): 11 mm
zone of inhibition at 20 µM (Staphylococcus aureus [2]): 17 mm
MIC (Aspergillus niger [3]): > 80 µM
MIC (Curvularia lunata [4]): 40 µM (≈ 33.6 µg/mL)
IC50 (HeLa): 100 µM
zone of inhibition at 40 µM (Salmonella typhi [5]): 26 mm
zone of inhibition at 80 µM (Trichoderma viride [6]): 13 mm
inhibition zone (IZ) (Aspergillus flavus [7]): inactive
zone of inhibition at 20 µM (Curvularia lunata [8]): 9 mm
zone of inhibition at 20 µM (Trichoderma viride [9]): 9 mm
zone of inhibition at 80 µM (Pseudomonas aeruginosa [10]): 26 mm
zone of inhibition at 80 µM (Aspergillus niger [11]): 10 mm
zone of inhibition at 40 µM (Curvularia lunata [12]): 10 mm
zone of inhibition at 80 µM (Salmonella typhi [13]): 29 mm
zone of inhibition at 80 µM (Staphylococcus aureus [14]): 24 mm
inhibition zone (IZ) (Aspergillus flavus [15]): inactive
zone of inhibition at 20 µM (Escherichia coli [16]): 18 mm
IC50 (HepG2): 100 µM
MIC (Aspergillus flavus [17]): > 80 µM
zone of inhibition at 20 µM (Bacillus cereus [18]): 11 mm
zone of inhibition at 80 µM (Escherichia coli [19]): 23 mm
MIC (Escherichia coli [20]): 20 µM (≈ 16.8 µg/mL)
MIC (Staphylococcus aureus [21]): 40 µM (≈ 33.6 µg/mL)
MIC (Pseudomonas aeruginosa [22]): 40 µM (≈ 33.6 µg/mL)
inhibition in vivo at 200 mg/kg (Mus musculus): 8%
zone of inhibition at 40 µM (Bacillus cereus [23]): 16 mm
IC50 (QG-56): 100 µM
zone of inhibition at 80 µM (Aspergillus flavus [24]): 9 mm
inhibition zone (IZ) (Aspergillus niger [25]): inactive
zone of inhibition at 80 µM (Curvularia lunata [26]): 11 mm
zone of inhibition at 20 µM (Salmonella typhi [27]): 18 mm
zone of inhibition at 40 µM (Pseudomonas aeruginosa [28]): 21 mm
IC50 (HCT-116): 100 µM
zone of inhibition at 40 µM (Escherichia coli [29]): 21 mm
zone of inhibition at 40 µM (Staphylococcus aureus [30]): 21 mm
MIC (Salmonella typhi [31]): 40 µM (≈ 33.6 µg/mL)
MIC (Trichoderma viride [32]): 40 µM (≈ 33.6 µg/mL)
zone of inhibition at 80 µM (Bacillus cereus [33]): 21 mm
zone of inhibition at 20 µM (Pseudomonas aeruginosa [34]): 16 mm
inhibition zone (IZ) (Aspergillus niger [35]): inactive
MIC (Bacillus cereus [36]): 40 µM (≈ 33.6 µg/mL)
